Drawing on ChEMBL document CHEMBL1130162, “Structure-activity relationships of cysteine-lacking pentapeptide derivatives that inhibit ras farnesyltransferase” (J Med Chem, 1997), this text covers IC50 for 40 molecules.

pIC50: −log10 of the molar value.

The test concerns the target Protein farnesyltransferase (Rattus norvegicus, UniProt Q02293+Q04631). Nature of the test: Inhibitory concentration against rat brain farnesyltransferase. Put shortly: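 Rat brain FTase (40-fold purified), pH 7.4, in 30 mM potassium phosphate, 5 mM phosphate plus 50 mM Hepes, or 50 mM Hepes. Buffer also held 7 mM DTT, 1.2 mM MgCl2 and protease inhibitors. Final substrates were 0.12 μM [1-3H]FPP and 0.1 μM biotinyl-aminoheptanoyl-TKCVIM, with inhibitor varied from DMSO stock. Reaction ran 30 min at 37 °C, was stopped with streptavidin beads, and was counted by scintillation proximity. Generally n = 2.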
Turning to `C[C@H](NC(=O)[C@@H](Cc1c[nH]c2ccccc12)NC(=O)[C@@H](CSCc1ccccc1)NC(=O)[C@@H](Cc1ccc(OCc2ccccc2)cc1)NC(=O)[C@@H](Cc1cnc[nH]1)NC(=O)OCc1ccccc1)C(N)=O`, the pIC50 (in general, −log10 of the IC50, conventionally taken in molar units) was 7.82.

Molecule `C[C@H](NC(=O)[C@@H](Cc1c[nH]c2ccccc12)NC(=O)[C@@H](COCc1ccccc1)NC(=O)[C@@H](Cc1ccc(OCc2ccccc2)cc1)NC(=O)[C@@H](Cc1c[nH]cn1)NC(=O)[C@@H]1CCC(=O)N1)C(N)=O` showed a negative logarithm of the IC50 (pIC50) of less than 4.70.

With `COC(=O)[C@H](C)NC(=O)[C@@H](Cc1c[nH]c2ccccc12)NC(=O)[C@@H](COCc1ccccc1)NC(=O)[C@@H](Cc1ccc(OCc2ccccc2)cc1)NC(=O)[C@@H](Cc1cnc[nH]1)NC(=O)OCc1ccccc1`, the pIC50 is 7.32.

Turning to `CC(NC(=O)[C@@H](COCc1ccccc1)NC(=O)[C@@H](Cc1ccc(OCc2ccccc2)cc1)NC(=O)[C@@H](Cc1cnc[nH]1)NC(=O)OCc1ccccc1)C(=O)N[C@@H](C)C(N)=O` (stereo not given in full), the pIC50 is 6.60.

`C[C@H](NC(=O)C(Cc1ccccc1)NC(=O)[C@@H](COCc1ccccc1)NC(=O)[C@@H](Cc1ccc(OCc2ccccc2)cc1)NC(=O)[C@@H](Cc1cnc[nH]1)NC(=O)OCc1ccccc1)C(N)=O` (stereo not given in full) gave a pIC50 of 5.60.

`C[C@H](NC(=O)[C@@H](Cc1c[nH]c2ccccc12)NC(=O)[C@@H](COCc1ccccc1)NC(=O)[C@@H](Cc1ccc(OCc2ccccc2)cc1)NC(=O)C(Cc1c[nH]c2ccccc12)NC(=O)OCc1ccccc1)C(N)=O` (stereo not given in full) gave a pIC50 of less than 4.70.

Turning to `C[C@H](NC(=O)[C@@H](Cc1c[nH]c2ccccc12)NC(=O)[C@@H](COCc1ccccc1)NC(=O)C(CC1CCCCC1)NC(=O)[C@@H](Cc1cnc[nH]1)NC(=O)OCc1ccccc1)C(N)=O` (stereo not given in full), the pIC50 is 7.18.

As to `CC(NC(=O)OCc1ccccc1)C(=O)N[C@H](Cc1ccc(OCc2ccccc2)cc1)C(=O)N[C@H](COCc1ccccc1)C(=O)N[C@H](Cc1c[nH]c2ccccc12)C(=O)N[C@@H](C)C(N)=O` (stereo not given in full), the negative-log IC50 (pIC50) is less than 4.70.

With `C[C@H](NC(=O)[C@@H](Cc1c[nH]c2ccccc12)NC(=O)[C@@H](CCC(=O)O)NC(=O)[C@@H](Cc1ccc(OCc2ccccc2)cc1)NC(=O)[C@@H](Cc1c[nH]cn1)NC(=O)OCc1ccccc1)C(N)=O`, the pIC50 was 6.70.

The molecule `C[C@H](NC(=O)[C@@H](Cc1c[nH]c2ccccc12)NC(=O)[C@@H](COCc1ccccc1)NC(=O)[C@@H](Cc1ccc(OCc2ccccc2)cc1)NC(=O)C(N)CCCNC(=O)OCc1ccccc1)C(N)=O` (stereo not given in full) had a pIC50 of 5.33.

For `C[C@H](NC(=O)[C@@H](Cc1c[nH]c2ccccc12)NC(=O)[C@@H](COCc1ccccc1)NC(=O)C(CCCCN)NC(=O)[C@@H](Cc1cnc[nH]1)NC(=O)OCc1ccccc1)C(N)=O` (stereo not given in full), the pIC50 is 5.72.

`C[C@H](NC(=O)[C@@H](Cc1c[nH]c2ccccc12)NC(=O)[C@@H](COCc1ccccc1)NC(=O)[C@@H](Cc1ccc(OCc2ccccc2)cc1)NC(=O)[C@@H](Cc1cnc[nH]1)NC(=O)OCc1ccccc1)C(=O)NN` gave a pIC50 of 7.19.

In turn, `C[C@H](NC(=O)[C@@H](Cc1c[nH]c2ccccc12)NC(=O)[C@@H](COCc1ccccc1)NC(=O)[C@@H](Cc1ccc(OCc2ccccc2)cc1)NC(=O)C(Cc1c[nH]cn1)NC(=O)OCc1ccccc1)C(N)=O` (stereo not given in full) showed a pIC50 of 7.09.

With `C[C@H](NC(=O)[C@@H](Cc1c[nH]c2ccccc12)NC(=O)[C@H](COCc1ccccc1)NC(=O)[C@@H](Cc1ccc(OCc2ccccc2)cc1)NC(=O)[C@@H](Cc1cnc[nH]1)NC(=O)OCc1ccccc1)C(N)=O`, the pIC50 is 4.89.

Take `C[C@H](NC(=O)[C@@H](Cc1c[nH]c2ccccc12)NC(=O)[C@@H](COCc1ccccc1)NC(=O)[C@@H](Cc1ccc(OCc2ccccc2)cc1)NC(=O)C(Cc1ccccc1)NC(=O)OCc1ccccc1)C(N)=O` (stereo not given in full): the pIC50 is less than 4.70.

Molecule `C[C@@H](NC(=O)[C@H](Cc1c[nH]c2ccccc12)NC(=O)[C@H](COCc1ccccc1)NC(=O)[C@H](Cc1ccccc1)NC(=O)[C@H](Cc1c[nH]cn1)NC(=O)OCc1ccccc1)C(N)=O` (single isomer, unassigned) showed a pIC50 of 8.05.

`C[C@H](NC(=O)[C@@H](Cc1c[nH]c2ccccc12)NC(=O)[C@@H](CO)NC(=O)[C@@H](Cc1ccc(OCc2ccccc2)cc1)NC(=O)[C@@H](Cc1cnc[nH]1)NC(=O)OCc1ccccc1)C(N)=O` gave a negative-log IC50 (pIC50) of 5.74.

Turning to `C[C@H](NC(=O)[C@@H](Cc1c[nH]c2ccccc12)NC(=O)[C@@H](COCc1ccccc1)NC(=O)[C@@H](Cc1ccc(OCc2ccccc2)cc1)NC(=O)[C@@H](Cc1cnc[nH]1)NC(=O)OCC1c2ccccc2-c2ccccc21)C(N)=O`, the pIC50 was 5.80.

In turn, `C[C@H](NC(=O)[C@@H](Cc1c[nH]c2ccccc12)NC(=O)[C@@H](COCc1ccccc1)NC(=O)[C@@H](Cc1ccc(OCc2ccccc2)cc1)NC(=O)[C@@H](Cc1cnc[nH]1)NC(=O)OC1CCC1)C(N)=O` had a negative-log IC50 (pIC50) of 5.49.

`C[C@H](NC(=O)[C@@H](Cc1c[nH]c2ccccc12)NC(=O)C(Cc1ccccc1)NC(=O)[C@@H](Cc1ccc(OCc2ccccc2)cc1)NC(=O)[C@@H](Cc1c[nH]cn1)NC(=O)OCc1ccccc1)C(N)=O` (stereo not given in full) showed a pIC50 of 6.89.

`C[C@H](NC(=O)[C@@H](Cc1c[nH]c2ccccc12)NC(=O)[C@@H](COCc1ccccc1)NC(=O)[C@@H](Cc1ccc(OCc2ccccc2)cc1)NC(=O)C(CS)NC(=O)OCc1ccccc1)C(N)=O` (stereo not given in full): the pIC50 was 6.77.

In turn, `CCNC(=O)[C@H](C)NC(=O)[C@@H](Cc1c[nH]c2ccccc12)NC(=O)[C@@H](COCc1ccccc1)NC(=O)[C@@H](Cc1ccc(OCc2ccccc2)cc1)NC(=O)[C@@H](Cc1c[nH]cn1)NC(=O)OCc1ccccc1` showed a pIC50 of 6.77.

`C[C@H](NC(=O)[C@@H](Cc1c[nH]c2ccccc12)NC(=O)[C@@H](COCc1ccccc1)NC(=O)[C@@H](CCc1ccccc1)NC(=O)[C@@H](Cc1c[nH]cn1)NC(=O)OCc1ccccc1)C(N)=O` showed a negative logarithm of the IC50 (pIC50) of 7.74.

Take `C[C@H](NC(=O)[C@@H](Cc1c[nH]c2ccccc12)NC(=O)[C@@H](COCc1ccccc1)NC(=O)[C@@H](Cc1ccc(OCc2ccccc2)cc1)NC(=O)[C@H](N)Cc1cnc[nH]1)C(N)=O`: the pIC50 is 5.35.

`CC(NC(=O)[C@@H](Cc1c[nH]c2ccccc12)NC(=O)[C@@H](COCc1ccccc1)NC(=O)[C@@H](Cc1ccc(OCc2ccccc2)cc1)NC(=O)[C@@H](Cc1c[nH]cn1)NC(=O)OCc1ccccc1)C(N)=O` (stereo not given in full) gave a pIC50 of 8.07.

As for `C[C@@H](NC(=O)[C@H](Cc1c[nH]c2ccccc12)NC(=O)[C@H](COCc1ccccc1)NC(=O)[C@@H](Cc1ccccc1)NC(=O)[C@H](Cc1cnc[nH]1)NC(=O)OCc1ccccc1)C(N)=O` (stereo in doubt), the pIC50 was 7.10.

Molecule `C[C@H](NC(=O)[C@@H](Cc1c[nH]c2ccccc12)NC(=O)[C@@H](COCc1ccccc1)NC(=O)C(CCC(N)=O)NC(=O)[C@@H](Cc1cnc[nH]1)NC(=O)OCc1ccccc1)C(N)=O` (stereo not given in full) had a pIC50 of 7.27.

With `C[C@H](NC(=O)[C@@H](Cc1c[nH]c2ccccc12)NC(=O)[C@@H](COCc1ccccc1)NC(=O)[C@@H](Cc1ccc(OCc2ccccc2)cc1)NC(=O)[C@@H](Cc1c[nH]cn1)NC(=O)OCc1ccccc1)C(=O)O`, the negative-log IC50 (pIC50) is 7.32.

Take `C[C@H](NC(=O)[C@@H](Cc1c[nH]c2ccccc12)NC(=O)[C@@H](COCc1ccccc1)NC(=O)C(CCC(=O)O)NC(=O)[C@@H](Cc1c[nH]cn1)NC(=O)OCc1ccccc1)C(N)=O` (stereo not given in full): the pIC50 is 7.74.

`CC(NC(=O)[C@@H](Cc1ccc(OCc2ccccc2)cc1)NC(=O)[C@@H](Cc1c[nH]cn1)NC(=O)OCc1ccccc1)C(=O)N[C@H](Cc1c[nH]c2ccccc12)C(=O)N[C@@H](C)C(N)=O` (stereo not given in full) showed a pIC50 of 5.96.

Molecule `C[C@H](NC(=O)[C@@H](Cc1c[nH]c2ccccc12)NC(=O)[C@@H](COCc1ccccc1)NC(=O)[C@H](CS)NC(=O)[C@@H](Cc1c[nH]cn1)NC(=O)OCc1ccccc1)C(N)=O` gave a pIC50 of 5.31.

In turn, `C[C@H](NC(=O)[C@@H](Cc1c[nH]c2ccccc12)NC(=O)[C@@H](COCc1ccccc1)NC(=O)[C@@H](Cc1ccc(OCc2ccccc2)cc1)NC(=O)[C@H](Cc1cnc[nH]1)NC(=O)OCc1ccccc1)C(N)=O` showed a negative-log IC50 (pIC50) of 7.46.

For `C[C@H](NC(=O)[C@H](Cc1c[nH]c2ccccc12)NC(=O)[C@@H](COCc1ccccc1)NC(=O)[C@@H](Cc1ccc(OCc2ccccc2)cc1)NC(=O)[C@@H](Cc1cnc[nH]1)NC(=O)OCc1ccccc1)C(N)=O`, the pIC50 is 5.06.

In the case of `CC(=O)N[C@H](Cc1cnc[nH]1)C(=O)N[C@H](Cc1ccc(OCc2ccccc2)cc1)C(=O)N[C@H](COCc1ccccc1)C(=O)N[C@H](Cc1c[nH]c2ccccc12)C(=O)N[C@@H](C)C(N)=O`, the negative logarithm of the IC50 (pIC50) was 5.00.

The molecule `C[C@@H](NC(=O)[C@H](Cc1c[nH]c2ccccc12)NC(=O)[C@H](COCc1ccccc1)NC(=O)[C@@H](Cc1ccc(O)cc1)NC(=O)[C@H](Cc1cnc[nH]1)NC(=O)OCc1ccccc1)C(N)=O` (stereo in doubt) gave a pIC50 of 6.77.

As for `C[C@H](NC(=O)[C@@H](Cc1c[nH]c2ccccc12)NC(=O)[C@@H](COCc1ccccc1)NC(=O)[C@H](C)NC(=O)[C@@H](Cc1c[nH]cn1)NC(=O)OCc1ccccc1)C(N)=O`, the pIC50 is 6.00.

With `C[C@H](NC(=O)[C@@H](Cc1c[nH]c2ccccc12)NC(=O)[C@@H](COCc1ccccc1)NC(=O)[C@@H](Cc1ccc(OCc2ccccc2)cc1)NC(=O)[C@@H](Cc1c[nH]cn1)NC(=O)OC1CCCCC1)C(N)=O`, the pIC50 is 5.42.

In turn, `C[C@H](NC(=O)[C@@H](Cc1c[nH]c2ccccc12)NC(=O)[C@@H](CS)NC(=O)[C@@H](Cc1ccc(OCc2ccccc2)cc1)NC(=O)[C@@H](Cc1cnc[nH]1)NC(=O)OCc1ccccc1)C(N)=O` showed a negative logarithm of the IC50 (pIC50) of 8.40.

The molecule `C[C@H](NC(=O)[C@@H](Cc1c[nH]c2ccccc12)NC(=O)[C@H](NC(=O)[C@@H](Cc1ccc(OCc2ccccc2)cc1)NC(=O)[C@@H](Cc1cnc[nH]1)NC(=O)OCc1ccccc1)[C@@H](C)OCc1ccccc1)C(N)=O` gave a pIC50 of 7.82.

For the molecule `C[C@H](NC(=O)[C@@H](Cc1c[nH]c2ccccc12)NC(=O)[C@@H](COCc1ccccc1)NC(=O)[C@H](CC(=O)O)NC(=O)[C@@H](Cc1c[nH]cn1)NC(=O)OCc1ccccc1)C(N)=O`, the pIC50 is 7.42.
